According to publication PMC10515777 (bioRxiv, 2024):

What was measured:
WT CFTR = WT CFTR (Homo sapiens, UniProt P13569); test: Inside-out patch clamp recording of macroscopic currents, WT CFTR; type: biochemical; conditions: for change of CFTR currents: enantiomers perfused at 100 M, inside-out patches, 3 mM ATP
Procedure, shortened: (§1)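 WT, S308A or Y304A CFTR (mutants made by site-directed mutagenesis), C-terminally GFP-tagged in BacMam vector, transfected into CHO cells, then 2% FBS at 30 °C for 2 days. Excised inside-out patches were phosphorylated with 25 units/ml PKA plus 3 mM ATP and held at −30 mV, 25 °C, pH 7.4 NMDG solutions. Fold stimulation is the current ratio with/without perfused compound. Dose-response currents were normalized to pre-titration ATP current and fitted for EC50. Means ± SE of patches.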

S308A CFTR = S308A CFTR (Homo sapiens, UniProt P13569, S308A); test: Inside-out patch clamp recording, S308A CFTR; type: biochemical; conditions: inside-out patches, 3 mM ATP
Sequence of S308A CFTR (P13569 whole entry S308A): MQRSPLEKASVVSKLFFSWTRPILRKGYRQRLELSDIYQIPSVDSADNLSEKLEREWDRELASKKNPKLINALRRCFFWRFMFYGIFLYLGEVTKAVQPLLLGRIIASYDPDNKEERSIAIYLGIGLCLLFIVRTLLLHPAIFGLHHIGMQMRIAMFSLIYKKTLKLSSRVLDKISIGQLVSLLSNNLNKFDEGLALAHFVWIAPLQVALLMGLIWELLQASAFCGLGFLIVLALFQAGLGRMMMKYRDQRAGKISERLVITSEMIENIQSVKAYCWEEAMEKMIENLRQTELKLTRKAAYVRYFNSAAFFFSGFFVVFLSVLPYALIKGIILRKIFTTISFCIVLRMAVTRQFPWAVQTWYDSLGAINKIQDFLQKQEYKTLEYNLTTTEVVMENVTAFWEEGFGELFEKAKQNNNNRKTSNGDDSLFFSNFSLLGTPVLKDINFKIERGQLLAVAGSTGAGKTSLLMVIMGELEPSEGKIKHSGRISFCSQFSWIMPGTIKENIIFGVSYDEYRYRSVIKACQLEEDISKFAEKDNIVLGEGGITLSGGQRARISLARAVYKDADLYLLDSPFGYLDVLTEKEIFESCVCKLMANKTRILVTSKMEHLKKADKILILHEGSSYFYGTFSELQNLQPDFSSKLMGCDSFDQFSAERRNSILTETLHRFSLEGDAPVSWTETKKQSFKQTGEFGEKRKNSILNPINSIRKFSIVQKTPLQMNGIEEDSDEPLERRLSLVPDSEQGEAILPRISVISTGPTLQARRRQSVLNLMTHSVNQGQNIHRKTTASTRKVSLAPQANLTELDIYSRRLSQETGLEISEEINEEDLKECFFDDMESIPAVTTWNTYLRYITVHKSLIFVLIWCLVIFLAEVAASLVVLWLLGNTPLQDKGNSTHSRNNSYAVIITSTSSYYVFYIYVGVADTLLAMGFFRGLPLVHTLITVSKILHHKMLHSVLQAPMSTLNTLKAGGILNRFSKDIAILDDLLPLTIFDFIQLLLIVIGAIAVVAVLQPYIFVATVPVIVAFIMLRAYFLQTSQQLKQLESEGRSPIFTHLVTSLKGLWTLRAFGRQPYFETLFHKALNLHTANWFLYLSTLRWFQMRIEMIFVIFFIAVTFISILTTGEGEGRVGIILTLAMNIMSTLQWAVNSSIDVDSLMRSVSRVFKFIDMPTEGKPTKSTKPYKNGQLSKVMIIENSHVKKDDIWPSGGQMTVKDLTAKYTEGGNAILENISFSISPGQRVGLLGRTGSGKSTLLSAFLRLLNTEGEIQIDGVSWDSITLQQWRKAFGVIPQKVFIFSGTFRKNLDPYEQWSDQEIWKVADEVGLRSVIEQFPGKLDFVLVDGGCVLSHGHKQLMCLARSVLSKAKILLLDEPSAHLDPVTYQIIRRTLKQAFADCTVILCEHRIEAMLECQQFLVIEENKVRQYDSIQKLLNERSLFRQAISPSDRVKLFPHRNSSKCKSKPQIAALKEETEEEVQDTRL
Procedure, shortened: as §1

Y304A CFTR = Y304A CFTR (Homo sapiens, UniProt P13569, Y304A); test: Inside-out patch clamp recording, Y304A CFTR; type: biochemical; conditions: inside-out patches, 3 mM ATP
Sequence of Y304A CFTR (P13569 whole entry Y304A): as the sequence (P13569 whole entry S308A) above, with Y304A, A308S counted along it
Procedure, shortened: as §1

[1] = ref [8]; cited from earlier work
[2] = ref [9],[10]; cited from earlier work

Sequence of WT CFTR (P13569 whole entry, the tested form may be a part): as the sequence (P13569 whole entry S308A) above, with A308S counted along it

Question: With `C[C@H](COc1ccccc1)C(=O)n1ncc2ccc(C(N)=O)cc21` [Compound I1412, (R)-1-(2-Methyl-3-phenoxypropanoyl)-1H-indazole-6-carboxamide] as the molecule, how does the IC50 (WT CFTR) read?
Answer: 21000 nM

Question: And the “effect of alanine substitution S308A on compound activity” value (S308A CFTR)?
Answer: eliminated the activity

Question: And the “effect of alanine substitution Y304A on compound activity” value (Y304A CFTR)?
Answer: eliminated the activity

Question: With `C[C@@H](COc1ccccc1)C(=O)n1nc(N)c2ccc(CO)cc21` [Compound I1408, (S)-1-(3-Amino-6-(hydroxymethyl)-1H-indazol-1-yl)-2-methyl-3-phenoxypropan-1-one] as the molecule, how does the EC50 (WT CFTR) read?
Answer: 93 ± 42 nM

Question: For `C[C@H](COc1ccccc1)C(=O)n1nc(N)c2ccc(C(N)=O)cc21` [Compound I1422, (R)-3-Amino-1-(2-methyl-3-phenoxypropanoyl)-1H-indazole-6-carboxamide], which IC50 (WT CFTR) is on record?
Answer: 41000 nM

Question: With `CC(C)(C)c1cc(C(C)(C)C)c(NC(=O)c2c[nH]c3ccccc3c2=O)cc1O` [Ivacaftor, N-(2,4-di-tert-butyl-5-hydroxyphenyl)-4-oxo-1,4-dihydroquinoline-3-carboxamide] as the molecule, how does the water solubility [1] read?
Answer: < 0.05 µg/mL

Question: What about the “bound to plasma proteins” value [2] of the same molecule?
Answer: 99%

Question: For `C[C@@H](COc1ccc(F)cc1)C(=O)n1nc(N)c2ccc(F)cc21` [(S)-SX263, (S)-1-(3-Amino-6-fluoro-1H-indazol-1-yl)-3-(4-fluorophenoxy)-2-methylpropan-1-one], which EC50 (WT CFTR) is on record?
Answer: 136 ± 60 nM

Question: What does the source list for `C[C@@H](COc1ccccc1)C(=O)n1nc(N)c2ccc(F)cc21` [(S)-’853, (S)-1-(3-Amino-6-fluoro-1H-indazol-1-yl)-2-methyl-3-phenoxypropan-1-one]?
Answer: EC50 (WT CFTR): 2100 ± 900 nM; change of CFTR currents (WT CFTR): 1.5 fold; effect of alanine substitution S308A on compound activity (S308A CFTR): abolished the potentiating effect; effect of alanine substitution Y304A on compound activity (Y304A CFTR): abolished the potentiating effect

Question: Which “change of CFTR currents” value (WT CFTR) does the source give for `C[C@H](COc1ccccc1)C(=O)n1nc(N)c2ccc(F)cc21` [(R)-’853, (R)-1-(3-Amino-6-fluoro-1H-indazol-1-yl)-2-methyl-3-phenoxypropan-1-one] here?
Answer: 0.89 fold
